This note sets out measurements from ChEMBL document CHEMBL1148987, “Antimycobacterial coumarins from the sardinian giant fennel (Ferula communis)” (2004).

Common to all, as to assay type: functional
For one experiment, the system named is Mycolicibacterium aurum. Briefly: Antimycobacterial activity against Mycobacterium aurum after 120 hrs by MTT assay. In a few lines:
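Broth microdilution MIC in Ca2+/Mg2+-adjusted Mueller-Hinton broth; strain maintained on Columbia blood agar with 5% defibrinated horse blood. Compounds dissolved in DMSO, diluted into MHB, 2-fold serial dilutions giving final 512 to 1 μg/mL. Inoculum from 0.5 McFarland in saline, final 5 × 10^5 cfu/mL. Incubated 37 °C, 120 h. MTT added, 20 min at 37 °C; blue indicates growth; MIC = lowest concentration without growth.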
For orientation: Tetrazolium dyes change colour on reduction, which living cells bring about.

Experiment [1] deals with Mycolicibacterium fortuitum. The experiment is described as follows: Antimycobacterial activity against Mycobacterium fortuitum ATCC 6841 after 72 hrs by MTT assay. The note with it: ATCC 6841, 72 h. In a few lines:
(§1)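 Standard broth microdilution MIC in Ca2+/Mg2+-adjusted Mueller-Hinton broth; strains kept on Columbia blood agar with 5% defibrinated horse blood. DMSO stocks diluted into MHB, 2-fold series with final range […]. Inoculum from 0.5 McFarland standard in saline, final 5 × 10^5 cfu/mL; 37 °C for 72 h. Growth read by MTT (20 min, 37 °C, blue = growth); MIC = lowest concentration with no growth.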

The test system of experiment [2] is Mycolicibacterium smegmatis. The experiment is described as follows: Antimycobacterial activity against Mycobacterium smegmatis ATCC 14468 after 72 hrs by MTT assay. The note with it: ATCC 14468, 72 h. In a few lines: as §1
The subject of another experiment is Mycolicibacterium phlei. Briefly: Antimycobacterial activity against Mycobacterium phlei ATCC 11758 after 72 hrs by MTT assay. The note with it: ATCC 11758, 72 h. In a few lines: as §1

Values after ≈ are worked out from the molar mass of the structure shown.

One may read the MIC as the lowest concentration that inhibits growth of the organism. Higher therefore signals a less susceptible organism. As to `C/C(=C\CC/C(C)=C/CC/C(C)=C/Cc1c(O)c2ccccc2oc1=O)CO`, the MIC with Mycolicibacterium aurum worked out at 32 µg/mL (≈ 83.7 µM); in experiment [1], 64 µg/mL (≈ 167 µM); in experiment [2] it was 16 µg/mL (≈ 41.8 µM); in the experiment with Mycolicibacterium phlei it was 16 µg/mL (≈ 41.8 µM).

Consider `CC(=O)OC/C(C)=C/CC/C(C)=C/CC/C(C)=C/Cc1c(O)c2ccccc2oc1=O`, for which the MIC in the experiment on Mycolicibacterium aurum was determined as 16 µg/mL (≈ 37.7 µM); in experiment [1], 32 µg/mL (≈ 75.4 µM); in experiment [2], 8 µg/mL (≈ 18.8 µM); against Mycolicibacterium phlei, 8 µg/mL (≈ 18.8 µM).

With `NNC(=O)c1ccncc1` [ISONIAZID], the MIC against Mycolicibacterium aurum amounted to 2 µg/mL (≈ 14.6 µM); in experiment [1], 0.5 µg/mL (≈ 3.65 µM); in experiment [2], 1 µg/mL (≈ 7.29 µM); in the experiment on Mycolicibacterium phlei, 4 µg/mL (≈ 29.2 µM).

Take `CC[C@@H](CO)NCCN[C@@H](CC)CO` [ETHAMBUTOL]: the MIC in the experiment with Mycolicibacterium aurum is 0.5 µg/mL (≈ 2.45 µM); in experiment [1] it was 8 µg/mL (≈ 39.2 µM); in experiment [2] it was 0.5 µg/mL (≈ 2.45 µM); with Mycolicibacterium phlei, 2 µg/mL (≈ 9.79 µM).

In experiment [1], `CCCCCCCCCc1c(O)c2ccccc2oc1=O` came in with an MIC of 3.5 µg/mL (≈ 12.1 µM).

With `C/C(=C\CC/C(C)=C/Cc1c(O)c2ccccc2oc1=O)CC/C=C(\C)COC(=O)c1ccccc1`, the MIC in the experiment with Mycolicibacterium aurum was determined as 8 µg/mL (≈ 16.4 µM); in experiment [1], 16 µg/mL (≈ 32.9 µM); in experiment [2] it was 2 µg/mL (≈ 4.11 µM); against Mycolicibacterium phlei it was 2 µg/mL (≈ 4.11 µM).

Turning to `CC(C)=CCC/C(C)=C/CC/C(C)=C/Cc1c(O)c2ccccc2oc1=O`, the MIC with Mycolicibacterium aurum amounted to 2 µg/mL (≈ 5.46 µM); in experiment [1], 2 µg/mL (≈ 5.46 µM); in experiment [2], 0.5 µg/mL (≈ 1.36 µM); against Mycolicibacterium phlei, 2 µg/mL (≈ 5.46 µM).
